# Assay outcomes: PubChem BioAssay, The Scripps Research Institute Molecular Screening Center
# mABHD4 FP – inhibitors of mouse ABHD4 | purified mABHD4, FP-Rh probe fluorescence polarization | inhibition, % at 8.92 µM | hit rate 0.54% among 370,000 | AID 720543;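 active = inhibition exceeding the mean over every tested compound plus 3 SD, cut at about 30% in these data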;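 note: 0% = plate median of compound wells and 100% = S159A mutant with DMSO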
# Target sequence (Q8VD66 whole entry, looked up): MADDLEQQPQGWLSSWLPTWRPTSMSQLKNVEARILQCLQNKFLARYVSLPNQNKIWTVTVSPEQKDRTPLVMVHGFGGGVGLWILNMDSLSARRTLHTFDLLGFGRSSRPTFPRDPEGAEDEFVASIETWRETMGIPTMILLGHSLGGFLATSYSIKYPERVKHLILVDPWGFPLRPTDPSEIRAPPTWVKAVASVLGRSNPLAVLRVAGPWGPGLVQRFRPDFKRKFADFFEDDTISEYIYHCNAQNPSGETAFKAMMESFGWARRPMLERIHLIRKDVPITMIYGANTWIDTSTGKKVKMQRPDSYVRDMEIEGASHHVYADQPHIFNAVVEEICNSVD
#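 Assay system: Wild-type mouse ABHD4 protein | Medium: HEPES pH 7.0 buffer, 150 mM NaCl, 0.01% Pluronic F-127 | Incubation: Enzyme–compound pre-incubation 45 min, then probe 60 min, both 25 °C | Technique: Fluorescence polarization with parallel and perpendicular emission, 525/598 nm | Evaluation: % inhibition of FP-Rh probe binding versus controls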
# HTRA1 inhibitor – blocks human HTRA1 serine peptidase | recombinant HTRA1, FP-rhodamine activity-based probe, fluorescence polarization | inhibition, % at 5.96 µM | hit rate 0.5% among 340,000 | AID 504803; in the data active = inhibition above about 36%;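 note: 0% = enzyme with DMSO and 100% = wells lacking enzyme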
# PAFAH2 inh – inhibitors of human PAFAH2. recombinant PAFAH2, FP-rhodamine activity probe, fluorescence polarization. inhibition, % at 3.39 µM. hit rate 0.99% among 340,000. AID 492956;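 active = inhibition above the mean over all tested compounds plus 3 SD, cut at about 30% in these data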;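 note: inhibitors block probe labeling of enzyme so polarization drops; 0% = enzyme with DMSO and 100% = wells lacking PAFAH2 protein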
# pPAFAH FP inh – pPAFAH (human) enzyme inhibition. Q13093. recombinant pPAFAH, FP-rhodamine probe fluorescence polarization. inhibition, % at 3.39 µM. hit rate 1.5% among 330,000;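 active = inhibition above the mean inhibition across the screen plus 3 SD, cut at about 25% in these data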;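 note: inhibitors block binding of the rhodamine activity-based probe so polarization drops; 0% = enzyme with DMSO and 100% = wells lacking pPAFAH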
# PAFAH1B2 inh – blocks human PAF acetylhydrolase 1b catalytic subunit 2; inhibition, % at 3.39 µM; hit rate 1.2% among 340,000; recombinant PAFAH1B2, FP-rhodamine activity probe, fluorescence polarization; P68402;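 active = inhibition above the mean of all tested compounds plus 3 SD, cut at about 24% in these data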;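 note: 0% = enzyme with DMSO and 100% = wells lacking PAFAH1B2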
# Target sequence (P68402 whole entry, looked up): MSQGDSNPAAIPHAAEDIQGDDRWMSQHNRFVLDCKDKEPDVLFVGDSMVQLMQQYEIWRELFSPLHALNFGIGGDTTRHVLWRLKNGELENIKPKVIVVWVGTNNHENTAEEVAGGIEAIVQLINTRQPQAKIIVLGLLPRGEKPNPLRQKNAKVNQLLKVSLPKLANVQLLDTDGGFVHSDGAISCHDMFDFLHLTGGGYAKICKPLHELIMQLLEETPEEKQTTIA
# PAFAH1B3 FP inh – blocks human PAF acetylhydrolase 1B catalytic subunit 3; recombinant PAFAH1B3, FP-rhodamine probe, fluorescence polarization; inhibition, % at 3.39 µM; hit rate 0.28% among 340,000;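 active = inhibition above the screen-wide average of all tested compounds plus 3 SD, cut at about 25% in these data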;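 note: 0% = enzyme with DMSO only and 100% = wells lacking PAFAH1B3 protein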
# PAFAH2 confirm – PAFAH2 (human) inhibition, confirmed; AID 493030; shares compounds with PAFAH2 inh; inhibition, % at 3.39 µM; recombinant PAFAH2, FP-rhodamine activity probe, fluorescence polarization; hit rate 65% among 2,300;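 active = mean inhibition over three repeats above a set limit taken from the earlier primary screen, cut at about 30% in these data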;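 note: inhibitor blocks binding of rhodamine activity probe so polarization falls; 0% = enzyme with DMSO and 100% = wells lacking PAFAH2 protein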
# * hit, by the source's call; . = no result shown. Rows were chosen to be rich in hits. Some 2.8% of all compounds tested hit in one or more screens of this group.
SMILES,mABHD4 FP,HTRA1 inhibitor,PAFAH2 inh,pPAFAH FP inh,PAFAH1B2 inh,PAFAH1B3 FP inh,PAFAH2 confirm
CC(=O)N1CCN(c2nc(C)nc3sc4c(c23)CCC(C)C4)CC1 (stereo unspecified),2.5,4.4,30.2*,3.4,0.7,-7.6,14.1
Brc1ccc(-c2nn3c(-c4ccccc4)nnc3s2)cc1,2.2,.,.,.,.,.,.
CCCCCCOC(=O)c1ccc(N)cc1,3.8,-1.5,67.6*,12.0,11.5,-3.8,61.1*
CCCCn1c(N)c(N(CCOC)C(=O)CSc2n[nH]c(-c3ccc(C)cc3)n2)c(=O)[nH]c1=O,2.9,-6.8,6.8,4.6,0.0,3.8,.
CCCN1CCC(=NNc2ccc(C(=O)O)cc2)CC1,7.9,4.0,35.2*,2.8,3.0,11.8,2.5
NC(=O)CC[C@@H]1NC(=O)[C@H](CO)NC(=O)c2cc([N+](=O)[O-])cc(I)c2NCCCC[C@@H](C(N)=O)NC(=O)[C@H](Cc2ccc(O)cc2)NC1=O,.,.,.,-3.5,.,.,.
COCCCN1C(=O)[C@H](CC(=O)NCc2cccs2)[C@]2(C(=O)OC)CCCCC=C12,5.0,.,.,.,.,.,.
O=C(COC(=O)/C=C/c1cccs1)Nc1ccc(Cl)cc1F,-1.5,-2.9,52.0*,5.0,4.2,-1.0,58.0*
COc1ccc(C(=O)OCC(=O)N2CCOCC2)cc1S(=O)(=O)N1CCOCC1,2.8,1.3,0.9,-1.1,-7.2,0.2,.
Cc1ccc2c(c1)C1CS(=O)(=O)N(Cc3ccccc3)CN1C2 (stereo unspecified),-2.1,.,.,.,.,.,.
O=C(COC(=O)C1=COCCO1)Nc1cc(S(=O)(=O)N2CCCCC2)ccc1Cl,2.5,1.2,56.9*,7.1,2.2,7.3,41.1*
Nc1ccccc1-c1ccccc1N,-5.0,4.8,7.9,3.1,-3.5,7.5,.
O=C(CN(CCc1ccccc1)S(=O)(=O)c1ccccc1)N1CCOCC1,-0.5,.,.,.,.,.,.
Cc1ccc(C(=O)NCCCc2ccccc2)c(Cl)c1,-7.6,-3.8,1.9,1.7,0.0,5.8,.
O=C(NC1(O)C(=O)c2ccccc2C1=O)c1c(Cl)cccc1Cl,-1.2,.,.,7.3,.,.,.
O=C(CSc1nnc(-c2ccccc2)o1)Nc1ccccc1F,-0.9,1.7,13.3,2.3,5.0,5.5,.
COCCN(C(=S)Nc1c(C)cccc1C)C(C)c1cccs1 (stereo unspecified),-4.3,2.0,51.2*,2.1,1.0,-2.4,39.0*
COc1ccc(/C=C/C(=O)OCC(=O)Nc2ccc(Cl)c(S(=O)(=O)N(C)C)c2)cc1OC,-7.8,-24.4,83.8*,15.4,-4.8,-2.9,75.1*
Cc1ccc(S(=O)(=O)N2CCCCC2)cc1NC(=O)COC(=O)c1cccn1C,-1.2,-8.2,39.2*,5.9,6.2,-1.0,31.7*
COc1ccc(C(=O)O/N=C2\CCS(=O)(=O)c3sccc32)cc1,4.4,4.7,89.1*,9.4,2.0,10.1,83.4*
Cn1c2ccccc2n2c(=O)c(Cl)c(-c3ccccc3)c(C#N)c12,4.2,8.1,38.9*,5.5,5.3,11.8,23.9
Cn1c(=O)cc(OCCCC(=O)Nc2cc(-c3ccncc3)ccn2)c2ccccc21,2.7,.,.,.,.,.,.
Cc1cc(=O)[nH]c(SCC(=O)NC(C)C2CC3CCC2C3)c1C#N (stereo unspecified),-8.6,-7.3,8.5,22.6,18.2,-0.2,.
COc1cc(C(=O)OCC(=O)Nc2cc(C)on2)c([N+](=O)[O-])cc1OC,4.4,5.7,36.9*,1.4,-0.4,3.8,23.9
Cc1nn(Cc2ccccc2)c(Cl)c1/C=C/C(=O)OCC(=O)NC(C)C(C)C (stereo unspecified),-7.0,-7.6,67.3*,3.3,7.4,0.0,64.1*
SMILES,mABHD4 FP,HTRA1 inhibitor,PAFAH2 inh,pPAFAH FP inh,PAFAH1B2 inh,PAFAH1B3 FP inh,PAFAH2 confirm
O=C(COC(=O)c1cc(S(=O)(=O)N2CCCC2)ccc1O)Nc1ccc(F)cc1F,1.7,3.3,42.3*,0.3,8.2,-0.2,20.7
COC(=O)c1cc2c(c3c4cc(C)ccc4n(S(=O)(=O)c4ccc(C)cc4)c13)C(=O)N(Cc1ccccc1)C2,-3.7,.,.,.,.,.,.
COC(=O)c1sc(-c2ccc(Cl)cc2)cc1NC(=O)CSCC(=O)O,-5.9,-16.9,10.0,11.4,15.1,6.6,.
CCOc1cc(C(=O)OCC(=O)Nc2ncc(Cl)c(C)c2Cl)ccc1OCC(=O)N1CCOCC1,17.3,4.1,55.2*,7.0,-0.2,2.9,53.8*
Cc1cc(NC(=O)COC(=O)C2CC2)ccc1Br,-2.6,1.1,77.4*,14.0,-2.4,-3.5,74.3*
FC(F)(F)c1cccc(NC(=S)NCc2ccccn2)c1,0.2,2.2,1.8,3.9,4.9,1.8,.
COc1cccc(NC(=O)COC(=O)c2ccccc2C(=O)N2CCN(c3ccccc3)CC2)c1,0.1,6.8,54.5*,6.6,2.0,-7.5,54.2*
Cc1cc(C)c(S(=O)(=O)N2CCN(C(=O)N3CCCCC3)CC2)c(C)c1,4.7,-4.3,33.6*,1.3,-2.8,7.6,29.8*
CC(=O)Nc1ccc(C(=O)OCC(=O)N(C)C2CCCCC2)cc1,5.5,5.7,31.8*,-6.9,2.5,-0.7,27.4
Cc1c(-n2c(O)c(C3=c4ccccc4=NC3=O)sc2=S)c(=O)n(-c2ccccc2)n1C,7.5,6.9,3.4,3.0,1.4,5.1,.
C[C@H](NC(=O)C1CC(=O)N(c2ccc(F)cc2)C1)C(=O)N1CCCCC1 (stereo partly specified),4.6,-2.5,30.4*,-5.4,1.7,-1.0,5.3
COc1ccccc1NC(=O)COC(=O)/C=C/c1ccc(OC)c(OC)c1,-1.1,-0.4,37.0*,3.6,5.4,8.0,21.8
COc1ccc(C(=O)OCC(=O)Nc2cc(C)on2)c(OC)c1OC,5.5,1.2,67.6*,3.1,2.4,2.0,64.7*
